We go through twelve molecules from ChEMBL document CHEMBL3272012, “5-(Tetradecyloxy)-2-furancarboxylic acid and related hypolipidemic fatty acid-like alkyloxyarylcarboxylic acids” (J Med Chem, 1977).

One may read the inhibition in vivo as the relative decrease from the control value, in per cent.

In data set [1] the test system is Rattus norvegicus. Kind of data set: Hypolipidemic activity in Wistar rat assessed as reduction in plasma triglyceride level at 430 umol/kg/day administered through diet for 4 days. It counts as functional. To be noted: 96 h. A digest of the protocol:
(§1)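 Young male Wistar rats (initial weight 170-190 g), groups of six, fed compound mixed into Purina Lab Chow ad libitum for 4 or 10 days; daily dose calculated from food consumption and body weight. Bled by cardiac puncture; plasma cholesterol and triglycerides by automated procedures; percent reduction versus simultaneous untreated controls, Student's t test.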

The test system of data set [2] is Rattus norvegicus. Kind of data set: Increase in liver weight in Wistar rat at 430 umol/kg/day administered through diet for 4 days. It counts as ADME, organism-based. Particulars: in vivo, po, 96 h. A digest of the protocol: (§2)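 Male Wistar rats (170-190 g initial), groups of six, dosed via diet ad libitum for 4 or 10 days, daily dose from food consumption. Liver wet weight measured, expressed as g/100 g final body weight, compared with untreated controls run simultaneously.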

Data set [3] deals with Rattus norvegicus. Kind of data set: Increase in cholesterol level in Wistar rat liver at 430 umol/kg/day administered through diet for 4 days. It counts as ADME, organism-based. Particulars: in vivo, po, 96 h. A digest of the protocol:
(§3)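 Male Wistar rats (170-190 g), six per group, given compound by admixture to lab chow ad libitum for 4 or 10 days, dose derived from food intake. Liver cholesterol determined by automated procedure, expressed as mg/g wet tissue, compared with an untreated control group by Student's t test.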

In data set [4] the test system is Rattus norvegicus. Kind of data set: Hypolipidemic activity in Wistar rat assessed as reduction in plasma cholesterol level at 430 umol/kg/day administered through diet for 4 days. It counts as functional. Particulars: 96 h. In a few lines:
(§4)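 Young male Wistar rats, 170-190 g initial weight, groups of six, given compound mixed thoroughly into Purina Lab Chow ad libitum for 4 or 10 days as stated. Daily dose calculated from food consumption and body weight. Bled by cardiac puncture at end of treatment; plasma cholesterol measured by automated procedure. Expressed as percent reduction versus simultaneous untreated control group; Student's t test.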

For data set [5], the system named is Rattus norvegicus. Kind of data set: Hypolipidemic activity in Wistar rat assessed as reduction in plasma cholesterol level at 443 umol/kg/day administered through diet for 4 days. It counts as functional. To be noted: 96 h. In a few lines: as §4
For data set [6], the system named is Rattus norvegicus. Kind of data set: Hypolipidemic activity in Wistar rat assessed as reduction in plasma triglyceride level at 443 umol/kg/day administered through diet for 4 days. It counts as functional. Particulars: 96 h. A digest of the protocol: as §1
The test system of data set [7] is Rattus norvegicus. Kind of data set: Hypolipidemic activity in Wistar rat assessed as reduction in plasma cholesterol level at 420 umol/kg/day administered through diet for 4 days. It counts as functional. Particulars: 96 h. In a few lines:
as §4

Data set [8] relates to Rattus norvegicus. Kind of data set: Hypolipidemic activity in Wistar rat assessed as reduction in plasma triglyceride level at 420 umol/kg/day administered through diet for 4 days. It counts as functional. To be noted: 96 h. A digest of the protocol:
as §1

The test system of data set [9] is Rattus norvegicus. Kind of data set: Increase in liver weight in Wistar rat at 420 umol/kg/day administered through diet for 4 days. To be noted: in vivo, po, 96 h. It counts as ADME, organism-based. In a few lines:
as §2

Data set [10] concerns Rattus norvegicus. Kind of data set: Hypolipidemic activity in Wistar rat assessed as reduction in plasma triglyceride level at 439 umol/kg/day administered through diet for 10 days. It counts as functional. To be noted: 240 h. In a few lines: as §1
Data set [11] concerns Rattus norvegicus. Kind of data set: Hypolipidemic activity in Wistar rat assessed as reduction in plasma cholesterol level at 439 umol/kg/day administered through diet for 10 days. It counts as functional. Particulars: 240 h. A digest of the protocol: as §4
Data set [12] relates to Rattus norvegicus. Kind of data set: Increase in liver weight in Wistar rat at 439 umol/kg/day administered through diet for 10 days. It counts as ADME, organism-based. Particulars: in vivo, po, 240 h. A digest of the protocol: as §2
Data set [13] relates to Rattus norvegicus. Kind of data set: Hypolipidemic activity in Wistar rat assessed as reduction in plasma triglyceride level at 480 umol/kg/day administered through diet for 4 days. It counts as functional. To be noted: 96 h.
The test system of data set [14] is Rattus norvegicus. Kind of data set: Increase in liver weight in Wistar rat at 480 umol/kg/day administered through diet for 4 days. It counts as ADME, organism-based. To be noted: in vivo, po, 96 h.
Data set [15] concerns Rattus norvegicus. Kind of data set: Hypolipidemic activity in Wistar rat assessed as reduction in plasma cholesterol level at 480 umol/kg/day administered through diet for 4 days. It counts as functional. To be noted: 96 h. In a few lines:
as §4

Data set [16] concerns Rattus norvegicus. Kind of data set: Hypolipidemic activity in Wistar rat assessed as reduction in plasma cholesterol level at 420 umol/kg/day administered through diet for 10 days. It counts as functional. Particulars: 240 h. In a few lines:
as §4

Data set [17] deals with Rattus norvegicus. Kind of data set: Increase in liver weight in Wistar rat at 420 umol/kg/day administered through diet for 10 days. It counts as ADME, organism-based. Particulars: in vivo, po, 240 h.
Data set [18] has as its system Rattus norvegicus. Kind of data set: Hypolipidemic activity in Wistar rat assessed as reduction in plasma triglyceride level at 420 umol/kg/day administered through diet for 10 days. It counts as functional. To be noted: 240 h. A digest of the protocol:
as §1

The test system of data set [19] is Rattus norvegicus. Kind of data set: Increase in cholesterol level in Wistar rat liver at 420 umol/kg/day administered through diet for 10 days. It counts as ADME, organism-based. To be noted: in vivo, po, 240 h. In a few lines:
as §3

For data set [20], the system named is Rattus norvegicus. Kind of data set: Increase in liver weight in Wistar rat at 606 umol/kg/day administered through diet for 10 days. It counts as ADME, organism-based. Particulars: in vivo, po, 240 h.
Data set [21] relates to Rattus norvegicus. Kind of data set: Hypolipidemic activity in Wistar rat assessed as reduction in plasma triglyceride level at 606 umol/kg/day administered through diet for 10 days. To be noted: 240 h. It counts as functional.
In data set [22] the test system is Rattus norvegicus. Kind of data set: Hypolipidemic activity in Wistar rat assessed as reduction in plasma cholesterol level at 606 umol/kg/day administered through diet for 10 days. To be noted: 240 h. It counts as functional. A digest of the protocol: as §1
Data set [23] has as its system Rattus norvegicus. Kind of data set: Hypolipidemic activity in Wistar rat assessed as reduction in plasma cholesterol level at 401 umol/kg/day administered through diet for 4 days. It counts as functional. To be noted: 96 h. In a few lines: (§5)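 Young male Wistar rats, 170-190 g at start, in groups of six, given compound mixed into Purina Lab Chow ad libitum for 4 or 10 days as stated. Daily dose was calculated from food consumption and body weight. Plasma was taken by cardiac puncture at the end and cholesterol measured by automated procedure. Results are % reduction versus a concurrent untreated control group, with Student's t test.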

The subject of data set [24] is Rattus norvegicus. Kind of data set: Increase in liver weight in Wistar rat at 401 umol/kg/day administered through diet for 4 days. It counts as ADME, organism-based. Particulars: in vivo, po, 96 h. In a few lines: as §2
Data set [25] deals with Rattus norvegicus. Kind of data set: Hypolipidemic activity in Wistar rat assessed as reduction in plasma triglyceride level at 401 umol/kg/day administered through diet for 4 days. It counts as functional. To be noted: 96 h. A digest of the protocol:
as §1

Data set [26] concerns Rattus norvegicus. Kind of data set: Hypolipidemic activity in Wistar rat assessed as reduction in plasma cholesterol level at 374 umol/kg/day administered through diet for 4 days. Particulars: 96 h. It counts as functional. In a few lines:
as §5

The test system of data set [27] is Rattus norvegicus. Kind of data set: Hypolipidemic activity in Wistar rat assessed as reduction in plasma triglyceride level at 374 umol/kg/day administered through diet for 4 days. It counts as functional. Particulars: 96 h. In a few lines: as §1
For data set [28], the system named is Rattus norvegicus. Kind of data set: Increase in liver weight in Wistar rat at 374 umol/kg/day administered through diet for 4 days. It counts as ADME, organism-based. Particulars: in vivo, po, 96 h. A digest of the protocol: as §2
In data set [29] the test system is Rattus norvegicus. Kind of data set: Hypolipidemic activity in Wistar rat assessed as reduction in plasma cholesterol level at 675 umol/kg/day administered through diet for 10 days. Particulars: 240 h. It counts as functional. A digest of the protocol: as §1
Data set [30] deals with Rattus norvegicus. Kind of data set: Increase in liver weight in Wistar rat at 675 umol/kg/day administered through diet for 10 days. It counts as ADME, organism-based. Particulars: in vivo, po, 240 h.
Data set [31] relates to Rattus norvegicus. Kind of data set: Hypolipidemic activity in Wistar rat assessed as reduction in plasma triglyceride level at 675 umol/kg/day administered through diet for 10 days. It counts as functional. To be noted: 240 h.

Regarding `CCCCCCCCCCCCCCOc1ccc(C(=O)OC)o1`, the inhibition in vivo at 430 µmol/kg came out at 67% in the data set on Rattus norvegicus [1] and 32% with Rattus norvegicus [4]. Besides, the values for the Activity in the data set on Rattus norvegicus [2] and with Rattus norvegicus [3] were 8% and 0%, respectively.

With `CCCCCCCCCCCCCCSc1ccc(C(=O)O)o1`, the inhibition in vivo at 443 µmol/kg with Rattus norvegicus [5] amounted to 18%; in the data set on Rattus norvegicus [6], 62%.

As for `CCCCCCCCCCCCCCOc1ccc(/C=C/C(=O)OC)cc1`, the inhibition in vivo at 430 µmol/kg amounted to 67% in the data set with Rattus norvegicus [1] and 28% in the data set with Rattus norvegicus [4]. For the same molecule, the Activity is 3% in the data set on Rattus norvegicus [2] and 18% in the data set with Rattus norvegicus [3].

`CCCCCCCCCCCCCCOc1ccc(C(=O)C(F)(F)F)o1`: the figures for the inhibition in vivo at 420 µmol/kg in the data set with Rattus norvegicus [7] and in the data set on Rattus norvegicus [8] were 2% and 30%, respectively. The Activity in the data set with Rattus norvegicus [9] came to 0%.

For the molecule `CCCCCCCCCCCCCCOc1ccc(C(=O)CC(N)=O)cc1`, the inhibition in vivo at 439 µmol/kg in the data set on Rattus norvegicus [10] is 3%; with Rattus norvegicus [11] it was 4%. The molecule further had an Activity in the data set with Rattus norvegicus [12] of 8%.

Consider `CCCCCCCCCCCCCCOc1ccc(-c2nnn[nH]2)cc1`, for which the inhibition in vivo at 480 µmol/kg in the data set on Rattus norvegicus [13] and in the data set on Rattus norvegicus [15] was 0% each time. This molecule also showed an Activity with Rattus norvegicus [14] of 1%.

For the molecule `CCCCCCCCCCCCCCOc1ccc(SCC(=O)O)cc1`, the inhibition in vivo at 420 µmol/kg in the data set on Rattus norvegicus [16] is 16%; in the data set on Rattus norvegicus [18], 11%. For the same molecule, the Activity in the data set on Rattus norvegicus [17] was determined as 0%; with Rattus norvegicus [19] it was 3%.

In the case of `CCCCCCc1ccc(C(=O)CC(=O)OC)cc1`, in the data set on Rattus norvegicus [20], the Activity came to 2%. The figures for the inhibition in vivo at 606 µmol/kg in the data set on Rattus norvegicus [21] and in the data set with Rattus norvegicus [22] were 35% and 2%, respectively.

As to `CCCCCCCCCCCCCCCCOc1cccc(C(=O)OC)c1`, the inhibition in vivo at 430 µmol/kg in the data set with Rattus norvegicus [1] and in the data set on Rattus norvegicus [4] was 0% throughout. Besides, the inhibition in vivo at 401 µmol/kg in the data set with Rattus norvegicus [23] and with Rattus norvegicus [25] was 0% in each case. Also, the Activity with Rattus norvegicus [2] stood at 3%; in the data set on Rattus norvegicus [24], 0%.

Regarding `CCCCCCCCCCCCCCCCOc1ccc(C(=O)CCC(=O)O)cc1`, the results for the inhibition in vivo at 374 µmol/kg in the data set on Rattus norvegicus [26] and in the data set on Rattus norvegicus [27] were 15% and 42%, respectively. Besides, in the data set on Rattus norvegicus [28], the Activity turned out to be 0%.

Consider `CCCCCCOc1ccc(C(=O)O)cc1`, for which the inhibition in vivo at 675 µmol/kg worked out at 6% in the data set with Rattus norvegicus [29] and 16% in the data set on Rattus norvegicus [31]. In the data set with Rattus norvegicus [30], this molecule showed an Activity of 1%.

For `CCCCCCCCCCCCCCCCCCOc1ccc(C(=O)O)o1`, the results for the inhibition in vivo at 420 µmol/kg in the data set on Rattus norvegicus [7] and in the data set on Rattus norvegicus [18] were 18% and 53%, respectively. Moreover, the Activity was 0% with Rattus norvegicus [9] and 18% in the data set on Rattus norvegicus [19].
